In series [1] the test system is Leishmania major. Nature of the series: Antileishmanial activity against promastigote form of Leishmania major JISH118 infected in human THP1 cells by Giemsa staining. In kind it is functional, cell-based. The following applies: JISH118, THP-1. Put shortly: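 THP-1 cells grown in RPMI-1640 with 1% L-glutamine and 10% HIFBS, seeded at 5.0 x 10^4 macrophages/well and made adherent with PMA for 3 days at 37 °C, 5% CO2. Infected with stationary-stage L. major promastigotes (cultured at 26°C in Schneider's medium) at macrophage:parasite 1:5, held at 34 °C for 48 h. Extracellular parasites washed out, compounds added at various concentrations. Activity from % infected cells versus untreated after methanol fixation and Giemsa staining; triplicate.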

Series [2] relates to U-937. Briefly: Cytotoxicity against human U937 cells up to 50 uM. In kind it is cell-based.
Series [3] concerns THP-1. Nature of the series: Cytotoxicity against human THP1 cells. In kind it is cell-based.
A short description of series [4]: Selectivity index, ratio of IC50 for human THP1 cells to IC50 for promastigote form of Leishmania major JISH118 infected in human THP1 cells. Conditions: read-out: Ratio IC50. In kind it is toxicity, cell-based. Put shortly: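 Selectivity index taken as the IC50 in THP-1 cells divided by the antileishmanial IC50 from infected THP-1 macrophages.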
In series [5] the test system is U-937. Nature of the series: Cytotoxicity against human U937 cells. In kind it is cell-based.
In series [6] the test system is Leishmania major. Nature of the series: Potency index, ratio of pentamidine IC50 to test compound IC50 for promastigote form of Leishmania major JISH118 infected in human THP1 cells. In kind it is functional.

The IC50 is the concentration that inhibits the measured activity by half. A low value points to greater potency in that assay. Regarding `COc1ccccc1-c1nnc(-c2ccc(C(=O)N/N=C/c3cc(O)ccc3O)cc2)o1`, the IC50 in series [1] worked out at 4.46 µM; in series [3], 100 µM. Also, in series [2], the Activity entry was “Non-Toxic”. In series [4], the selectivity ratio came out at 22.4.

For `COc1ccccc1-c1nnc(-c2ccc(C(=O)N/N=C/c3ccc(Cl)cc3)cc2)o1`, the IC50 in series [1] came out at 34.1 µM. In addition, in series [2], the Activity result is reported as “Non-Toxic”.

Take `COc1ccccc1-c1nnc(-c2ccc(C(=O)N/N=C/c3ccccc3F)cc2)o1`: the half-inhibitory concentration (IC50) came out at 5.18 µM in series [1] and 313 µM in series [3]. In addition, the Activity result in series [2] is “Non-Toxic”. In addition, the selectivity ratio in series [4] stood at 60.4.

On to `COc1ccccc1-c1nnc(-c2ccc(C(=O)N/N=C/c3cccc(O)c3O)cc2)o1`, for which the figures for the IC50 in series [1] and in series [3] were 1.4 µM and 102 µM, respectively. The Activity entry in series [2] was “Non-Toxic”. Besides, the selectivity ratio in series [4] turned out to be 72.6.

Take `COc1ccccc1-c1nnc(-c2ccc(C(=O)N/N=C/c3ccc([N+](=O)[O-])cc3)cc2)o1`: the IC50 in series [1] came out at 56.5 µM; in series [3], 203 µM. The Activity result in series [2] is “Non-Toxic”. Moreover, in series [4], the selectivity ratio worked out at 3.6.

Take `COc1ccccc1-c1nnc(-c2ccc(C(=O)N/N=C/c3ccc(Cl)cc3Cl)cc2)o1`: the figures for the IC50 in series [1], in series [5] and in series [3] were 5.12 µM, 75.6 µM and 78.8 µM, respectively. Besides, in series [4], the selectivity ratio was determined as 15.4.

As to `COc1ccc(/C=N/NC(=O)c2ccc(-c3nnc(-c4ccccc4OC)o3)cc2)cc1O`, the IC50 in series [1] amounted to 6.4 µM; in series [3] it was 260 µM. Moreover, in series [2], the Activity result was “Non-Toxic”. Moreover, the selectivity ratio in series [4] is 40.6.

On to `COc1ccccc1-c1nnc(-c2ccc(C(=O)N/N=C/c3ccccn3)cc2)o1`, for which the IC50 came to 9.06 µM in series [1], 68.6 µM in series [5] and 67 µM in series [3]. Further, the selectivity ratio in series [4] worked out at 7.4.

On to `COc1ccccc1-c1nnc(-c2ccc(C(=O)N/N=C/c3cccc(F)c3)cc2)o1`, for which the IC50 in series [1] stood at 6.35 µM; in series [3], 353 µM. In addition, in series [2], the Activity result is given as “Non-Toxic”. Also, in series [4], the selectivity ratio turned out to be 55.6.

As for `COc1ccccc1-c1nnc(-c2ccc(C(=O)N/N=C/c3ccccc3C)cc2)o1`, the IC50 in series [1] was determined as 34.1 µM. For the same molecule, in series [2], the Activity entry is given as “Non-Toxic”.

On to `COc1ccccc1-c1nnc(-c2ccc(C(=O)N/N=C/c3ccccc3O)cc2)o1`, for which the IC50 in series [1] was found to be 4.14 µM; in series [3] it was 207 µM. Also, the Activity entry in series [2] was “Non-Toxic”. Besides, the selectivity ratio in series [4] was 50.

For the molecule `COc1ccccc1-c1nnc(-c2ccc(C(=O)N/N=C/c3ccc(C)cc3)cc2)o1`, 29.6 µM corresponded to half-maximal inhibition in series [1] (IC50). In addition, the Activity result in series [2] is “Non-Toxic”.

With `COc1ccccc1-c1nnc(-c2ccc(C(=O)N/N=C/c3c(O)cc(O)cc3O)cc2)o1`, the half-inhibitory concentration (IC50) in series [1] came out at 4.78 µM; in series [5], 15.2 µM; in series [3], 12.4 µM. The selectivity ratio in series [4] stood at 2.6.

For `COc1ccccc1-c1nnc(-c2ccc(C(=O)N/N=C/c3ccncc3)cc2)o1`, the IC50 in series [1] came out at 38.5 µM; in series [3] it was 173 µM. In series [2], the Activity entry is given as “Non-Toxic”. Also, in series [4], the selectivity ratio amounted to 4.5.

For `COc1ccc(O)c(/C=N/NC(=O)c2ccc(-c3nnc(-c4ccccc4OC)o3)cc2)c1`, the values for the IC50 in series [1] and in series [3] were 16.3 µM and 303 µM, respectively. In addition, the Activity result in series [2] is given as “Non-Toxic”. Further, the selectivity ratio in series [4] came out at 18.6.

`COc1ccccc1-c1nnc(-c2ccc(C(=O)N/N=C/c3ccc(O)cc3)cc2)o1`: the IC50 in series [1] was determined as 7.45 µM; in series [3] it was 261 µM. Besides, in series [2], the Activity entry is reported as “Non-Toxic”. Also, the selectivity ratio in series [4] worked out at 35.

For the molecule `COc1ccccc1-c1nnc(-c2ccc(C(=O)N/N=C/c3cccc([N+](=O)[O-])c3)cc2)o1`, the IC50 stood at 74.2 µM in series [1] and 119 µM in series [3]. The Activity entry in series [2] is “Non-Toxic”. Besides, in series [4], the selectivity ratio turned out to be 1.6.

For the molecule `COc1ccccc1-c1nnc(-c2ccc(C(=O)N/N=C/c3ccc(O)cc3O)cc2)o1`, the IC50 amounted to 3.78 µM in series [1] and 104 µM in series [3]. Besides, in series [2], the Activity result was “Non-Toxic”. For the same molecule, in series [4], the selectivity ratio was determined as 27.5.

Consider `COc1ccccc1-c1nnc(-c2ccc(C(=O)N/N=C/c3ccccc3Cl)cc2)o1`, for which the IC50 in series [1] was 29.1 µM. Further, in series [2], the Activity result is given as “Non-Toxic”.

Regarding `COc1ccc(/C=N/NC(=O)c2ccc(-c3nnc(-c4ccccc4OC)o3)cc2)c(O)c1`, the IC50 in series [1] was found to be 6.6 µM; in series [3], 308 µM. Moreover, the Activity entry in series [2] is “Non-Toxic”. For the same molecule, the selectivity ratio in series [4] stood at 46.6.

Turning to `COc1ccccc1-c1nnc(-c2ccc(C(=O)N/N=C/c3cccnc3)cc2)o1`, the IC50 in series [1] stood at 46.5 µM; in series [3], 167 µM. In addition, in series [2], the Activity entry is on record as “Non-Toxic”. Moreover, the selectivity ratio in series [4] was 3.6.

Consider `COc1ccccc1-c1nnc(-c2ccc(C(=O)N/N=C/c3ccc(O)c(O)c3)cc2)o1`, for which, in series [6], the “Ratio IC50” value is given as 7. In addition, the IC50 was found to be 0.95 µM in series [1] and 100 µM in series [3]. For the same molecule, in series [2], the Activity result was “Non-Toxic”. The selectivity ratio in series [4] is 105.

Take `COc1ccccc1-c1nnc(-c2ccc(C(=O)N/N=C/c3cccc(Cl)c3)cc2)o1`: the IC50 in series [1] is 20.7 µM. Further, the Activity entry in series [2] was “Non-Toxic”.

`COc1ccccc1-c1nnc(-c2ccc(C(=O)N/N=C/c3cccc(C)c3)cc2)o1`: the IC50 in series [1] worked out at 40.2 µM. Besides, the Activity entry in series [2] is listed as “Non-Toxic”.

`COc1ccccc1-c1nnc(-c2ccc(C(=O)N/N=C/c3cc(O)c(O)cc3O)cc2)o1`: the IC50 in series [1] was determined as 0.98 µM; in series [5], 7.46 µM; in series [3], 5.4 µM. For the same molecule, the selectivity ratio in series [4] stood at 5.5.

For `COc1cccc(/C=N/NC(=O)c2ccc(-c3nnc(-c4ccccc4OC)o3)cc2)c1`, in series [1], the IC50 came out at 78.6 µM. Moreover, the Activity result in series [2] is recorded as “Non-Toxic”.

Take `COc1ccccc1-c1nnc(-c2ccc(C(=O)N/N=C/c3ccc(F)cc3)cc2)o1`: the IC50 worked out at 14.2 µM in series [1] and 427 µM in series [3]. Moreover, in series [2], the Activity result was “Non-Toxic”. The selectivity ratio in series [4] was determined as 30.1.

`COc1ccc(/C=N/NC(=O)c2ccc(-c3nnc(-c4ccccc4OC)o3)cc2)cc1`: the IC50 in series [1] turned out to be 74.2 µM. The Activity entry in series [2] is given as “Non-Toxic”.

On to `COc1ccccc1-c1nnc(-c2ccc(C(=O)N/N=C/c3cccc(O)c3)cc2)o1`, for which the IC50 in series [1] turned out to be 18.1 µM; in series [3], 398 µM. For the same molecule, the Activity result in series [2] is listed as “Non-Toxic”. Further, the selectivity ratio in series [4] worked out at 22.

Consider `COc1ccccc1-c1nnc(-c2ccc(C(=O)N/N=C/c3ccccc3[N+](=O)[O-])cc2)o1`, for which the IC50 in series [1] is 64.5 µM; in series [3] it was 161 µM. The Activity result in series [2] was “Non-Toxic”. The selectivity ratio in series [4] came to 2.5.

As to `N=C(N)c1ccc(OCCCCCOc2ccc(C(=N)N)cc2)cc1` [PENTAMIDINE], the IC50 was 6.02 µM in series [5] and 7.7 µM in series [3]. Moreover, the selectivity ratio in series [4] was 1.1.
